Experimental data reported in ChEMBL document CHEMBL1165965, “Synthesis and structure-activity relationships of 1,2,3,4-tetrahydropyrido[2,3-b]pyrazines as potent and selective inhibitors of the anaplastic lymphoma kinase” (Bioorg Med Chem, 2010).

Tests used:
[1] = system: Phosphatidylinositol 4,5-bisphosphate 3-kinase catalytic subunit alpha isoform (Homo sapiens), P42336 [Q546K]; test: Inhibition of PIK3CA Q546K mutant at 1 uM
[2] = target: Protein kinase C eta type (Homo sapiens) (UniProt P24723); test: Inhibition of PRKCH at 1 uM
[3] = system: Tyrosine-protein kinase ABL1 (Homo sapiens), P00519 [Y253F]; test: Inhibition of ABL1 Y253F mutant at 1 uM
Outline: (§1)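 Ambit KINOMEscan screen at a single concentration across a 250–400 kinase panel, recorded as percent inhibition. Selectivity was expressed as S(90), the fraction of kinases inhibited >90%.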

[4] = target: Calcium/calmodulin-dependent protein kinase type 1G (Homo sapiens) (UniProt Q96NX5); test: Inhibition of CAMK1G at 1 uM; outline: as §1
[5] = system: Epidermal growth factor receptor (Homo sapiens), P00533 [G719S]; test: Inhibition of EGFR G719S mutant at 1 uM; format: protein assay
Outline: (§2)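 Single-concentration screen using Ambit Bioscience KINOMEscan technology across a panel of 250–400 kinases. Per-kinase inhibition from this screen was summarized as S(90), the fraction of kinases inhibited by more than 90%.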

[6] = target: Myosin light chain kinase, smooth muscle (Homo sapiens) (UniProt Q15746); test: Inhibition of MYLK at 1 uM
[7] = target: Bone morphogenetic protein receptor type-1B (Homo sapiens) (UniProt O00238); test: Inhibition of BMPR1B at 1 uM
[8] = target: Cyclin-dependent kinase 15 (Homo sapiens) (UniProt Q96Q40); test: Inhibition of PFTAIRE2 at 1 uM
[9] = target: Mitogen-activated protein kinase kinase kinase 10 (Homo sapiens) (UniProt Q02779); test: Inhibition of MLK2 at 1 uM
Outline: (§3)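 Kinase-panel screen using KINOMEscan technology, with 250–400 kinases per panel. Each compound was tested at a single concentration, and inhibition of each kinase was recorded. Selectivity was summarised as S(90), the fraction of kinases inhibited by more than 90%.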

[10] = target: 5'-AMP-activated protein kinase catalytic subunit alpha-1 (Homo sapiens) (UniProt Q13131); test: Inhibition of AMPK-alpha1 at 1 uM; outline: as §1
[11] = target: T1, Cyclin-dependent kinase-like 5 (Homo sapiens) (UniProt O76039); test: Inhibition of CDKL5 at 1 uM
T1 sequence (whole entry): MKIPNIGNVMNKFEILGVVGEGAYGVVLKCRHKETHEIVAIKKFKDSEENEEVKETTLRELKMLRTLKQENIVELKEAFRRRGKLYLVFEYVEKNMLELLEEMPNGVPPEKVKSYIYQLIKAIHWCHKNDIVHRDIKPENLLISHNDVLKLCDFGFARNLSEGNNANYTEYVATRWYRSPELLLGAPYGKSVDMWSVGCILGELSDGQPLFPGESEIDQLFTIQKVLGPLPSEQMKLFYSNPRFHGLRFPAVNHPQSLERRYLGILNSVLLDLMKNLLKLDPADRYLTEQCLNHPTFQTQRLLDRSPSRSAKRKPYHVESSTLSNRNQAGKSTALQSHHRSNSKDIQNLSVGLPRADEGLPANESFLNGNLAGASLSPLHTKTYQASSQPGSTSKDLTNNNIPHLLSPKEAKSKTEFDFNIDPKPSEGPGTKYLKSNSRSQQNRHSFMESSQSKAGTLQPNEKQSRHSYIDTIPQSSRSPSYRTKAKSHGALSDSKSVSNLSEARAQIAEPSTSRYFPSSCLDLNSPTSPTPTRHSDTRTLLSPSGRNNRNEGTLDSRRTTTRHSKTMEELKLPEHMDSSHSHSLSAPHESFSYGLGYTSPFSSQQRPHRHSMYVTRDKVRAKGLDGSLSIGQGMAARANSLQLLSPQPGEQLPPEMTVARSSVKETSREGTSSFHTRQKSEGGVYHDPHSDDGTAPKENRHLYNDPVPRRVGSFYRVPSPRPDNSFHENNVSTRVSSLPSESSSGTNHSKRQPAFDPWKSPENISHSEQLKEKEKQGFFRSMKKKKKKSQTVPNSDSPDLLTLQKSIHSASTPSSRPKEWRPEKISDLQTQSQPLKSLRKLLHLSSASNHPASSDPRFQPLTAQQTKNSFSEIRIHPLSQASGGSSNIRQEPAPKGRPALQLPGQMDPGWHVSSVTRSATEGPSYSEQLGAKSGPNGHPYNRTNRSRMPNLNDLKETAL

[12] = target: NT-3 growth factor receptor (Homo sapiens) (UniProt Q16288); test: Inhibition of TRKC at 1 uM
[13] = target: Cyclin-dependent kinase 9 (Homo sapiens) (UniProt P50750); test: Inhibition of CDK9 at 1 uM
[14] = target: Mitogen-activated protein kinase kinase kinase 20 (Homo sapiens) (UniProt Q9NYL2); test: Inhibition of ZAK at 1 uM
[15] = target: Tyrosine-protein kinase Fes/Fps (Homo sapiens) (UniProt P07332); test: Inhibition of FES at 1 uM; outline: as §2
[16] = target: Rho-associated protein kinase 1 (Homo sapiens) (UniProt Q13464); test: Inhibition of ROCK1 at 1 uM
[17] = system: Hepatocyte growth factor receptor (Homo sapiens), P08581 [M1250T]; test: Inhibition of MET M1250T mutant at 1 uM
[18] = target: T2, Dual specificity mitogen-activated protein kinase kinase 6 (Homo sapiens) (UniProt P52564); test: Inhibition of MEK6 at 1 uM; outline: as §3
T2 sequence (whole entry): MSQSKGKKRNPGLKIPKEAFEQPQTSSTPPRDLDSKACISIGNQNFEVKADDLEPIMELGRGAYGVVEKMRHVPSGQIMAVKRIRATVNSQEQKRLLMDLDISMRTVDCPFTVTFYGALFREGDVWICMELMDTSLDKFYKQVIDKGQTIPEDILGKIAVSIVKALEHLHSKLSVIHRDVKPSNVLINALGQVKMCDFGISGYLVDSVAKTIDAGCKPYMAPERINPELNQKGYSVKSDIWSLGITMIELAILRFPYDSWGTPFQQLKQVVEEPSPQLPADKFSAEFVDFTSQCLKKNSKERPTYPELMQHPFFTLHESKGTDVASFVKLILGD

[19] = target: Ribosomal protein S6 kinase alpha-6 (Homo sapiens) (UniProt Q9UK32); test: Inhibition of RPS6KA6 N-terminal domain1 at 1 uM

Sequence of Phosphatidylinositol 4,5-bisphosphate 3-kinase catalytic subunit alpha isoform (Homo sapiens), P42336 [Q546K] (P42336 whole entry Q546K, canonical isoform): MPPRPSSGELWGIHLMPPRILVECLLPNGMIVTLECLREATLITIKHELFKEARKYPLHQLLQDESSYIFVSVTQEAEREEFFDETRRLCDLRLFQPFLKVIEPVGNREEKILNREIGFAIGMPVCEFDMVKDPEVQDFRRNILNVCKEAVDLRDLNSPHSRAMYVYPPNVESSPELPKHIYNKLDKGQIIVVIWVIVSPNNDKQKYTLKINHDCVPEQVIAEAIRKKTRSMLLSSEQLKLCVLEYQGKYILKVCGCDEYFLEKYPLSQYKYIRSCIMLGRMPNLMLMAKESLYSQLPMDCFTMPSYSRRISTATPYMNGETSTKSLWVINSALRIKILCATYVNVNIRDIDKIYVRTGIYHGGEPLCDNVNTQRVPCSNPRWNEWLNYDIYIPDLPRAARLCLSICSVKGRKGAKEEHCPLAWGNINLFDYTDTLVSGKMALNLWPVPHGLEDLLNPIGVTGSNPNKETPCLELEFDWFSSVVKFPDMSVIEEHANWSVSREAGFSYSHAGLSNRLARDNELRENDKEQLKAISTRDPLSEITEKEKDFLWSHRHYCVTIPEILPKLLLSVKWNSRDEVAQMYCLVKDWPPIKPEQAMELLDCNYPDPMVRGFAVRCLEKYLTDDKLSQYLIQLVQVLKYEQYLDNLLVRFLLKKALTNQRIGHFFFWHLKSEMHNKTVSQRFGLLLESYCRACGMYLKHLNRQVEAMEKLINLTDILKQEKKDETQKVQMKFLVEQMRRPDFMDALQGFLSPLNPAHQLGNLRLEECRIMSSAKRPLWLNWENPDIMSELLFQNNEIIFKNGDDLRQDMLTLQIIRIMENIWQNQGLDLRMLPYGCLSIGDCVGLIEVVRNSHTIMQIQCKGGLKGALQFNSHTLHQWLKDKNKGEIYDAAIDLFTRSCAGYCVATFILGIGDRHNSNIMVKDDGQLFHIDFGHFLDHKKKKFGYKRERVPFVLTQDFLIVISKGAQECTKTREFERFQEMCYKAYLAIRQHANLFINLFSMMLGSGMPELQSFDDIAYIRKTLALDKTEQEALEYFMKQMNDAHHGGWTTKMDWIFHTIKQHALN
Sequence of Bone morphogenetic protein receptor type-1B (Homo sapiens) (O00238 whole entry): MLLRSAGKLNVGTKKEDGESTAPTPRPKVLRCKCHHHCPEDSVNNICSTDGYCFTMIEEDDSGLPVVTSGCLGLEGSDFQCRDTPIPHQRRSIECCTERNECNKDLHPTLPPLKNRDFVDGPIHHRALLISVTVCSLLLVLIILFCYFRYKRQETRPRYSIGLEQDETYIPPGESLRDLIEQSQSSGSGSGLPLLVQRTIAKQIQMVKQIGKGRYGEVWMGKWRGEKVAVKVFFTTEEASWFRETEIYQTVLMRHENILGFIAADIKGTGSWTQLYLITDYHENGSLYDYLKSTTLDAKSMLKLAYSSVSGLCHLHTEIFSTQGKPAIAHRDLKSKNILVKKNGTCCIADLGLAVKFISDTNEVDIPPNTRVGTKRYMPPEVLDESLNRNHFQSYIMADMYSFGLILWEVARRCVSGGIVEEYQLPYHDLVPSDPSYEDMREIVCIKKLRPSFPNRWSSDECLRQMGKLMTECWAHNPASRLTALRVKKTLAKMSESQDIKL
Sequence of Mitogen-activated protein kinase kinase kinase 20 (Homo sapiens) (Q9NYL2 2-800 limits assumed): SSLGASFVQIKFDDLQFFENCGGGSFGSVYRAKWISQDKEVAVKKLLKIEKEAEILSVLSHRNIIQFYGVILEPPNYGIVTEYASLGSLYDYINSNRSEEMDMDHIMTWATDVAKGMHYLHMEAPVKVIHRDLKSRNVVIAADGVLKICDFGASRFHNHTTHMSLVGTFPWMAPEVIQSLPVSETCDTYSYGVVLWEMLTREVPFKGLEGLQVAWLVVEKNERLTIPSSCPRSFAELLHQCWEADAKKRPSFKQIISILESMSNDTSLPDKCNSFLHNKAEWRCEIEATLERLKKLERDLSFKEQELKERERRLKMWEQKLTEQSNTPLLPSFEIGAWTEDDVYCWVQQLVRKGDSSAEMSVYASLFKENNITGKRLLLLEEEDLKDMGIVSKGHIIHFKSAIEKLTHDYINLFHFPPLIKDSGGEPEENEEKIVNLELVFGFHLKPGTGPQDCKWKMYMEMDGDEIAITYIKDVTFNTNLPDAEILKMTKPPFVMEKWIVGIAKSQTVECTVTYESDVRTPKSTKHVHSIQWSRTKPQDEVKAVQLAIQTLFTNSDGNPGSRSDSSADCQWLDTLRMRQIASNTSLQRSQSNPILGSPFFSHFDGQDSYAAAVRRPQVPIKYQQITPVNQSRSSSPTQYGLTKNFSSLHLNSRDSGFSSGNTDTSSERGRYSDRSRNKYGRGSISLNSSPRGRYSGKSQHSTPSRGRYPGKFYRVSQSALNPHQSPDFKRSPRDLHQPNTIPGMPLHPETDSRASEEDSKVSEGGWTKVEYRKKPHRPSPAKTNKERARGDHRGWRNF
Sequence of NT-3 growth factor receptor (Homo sapiens) (Q16288 32-839 limits assumed): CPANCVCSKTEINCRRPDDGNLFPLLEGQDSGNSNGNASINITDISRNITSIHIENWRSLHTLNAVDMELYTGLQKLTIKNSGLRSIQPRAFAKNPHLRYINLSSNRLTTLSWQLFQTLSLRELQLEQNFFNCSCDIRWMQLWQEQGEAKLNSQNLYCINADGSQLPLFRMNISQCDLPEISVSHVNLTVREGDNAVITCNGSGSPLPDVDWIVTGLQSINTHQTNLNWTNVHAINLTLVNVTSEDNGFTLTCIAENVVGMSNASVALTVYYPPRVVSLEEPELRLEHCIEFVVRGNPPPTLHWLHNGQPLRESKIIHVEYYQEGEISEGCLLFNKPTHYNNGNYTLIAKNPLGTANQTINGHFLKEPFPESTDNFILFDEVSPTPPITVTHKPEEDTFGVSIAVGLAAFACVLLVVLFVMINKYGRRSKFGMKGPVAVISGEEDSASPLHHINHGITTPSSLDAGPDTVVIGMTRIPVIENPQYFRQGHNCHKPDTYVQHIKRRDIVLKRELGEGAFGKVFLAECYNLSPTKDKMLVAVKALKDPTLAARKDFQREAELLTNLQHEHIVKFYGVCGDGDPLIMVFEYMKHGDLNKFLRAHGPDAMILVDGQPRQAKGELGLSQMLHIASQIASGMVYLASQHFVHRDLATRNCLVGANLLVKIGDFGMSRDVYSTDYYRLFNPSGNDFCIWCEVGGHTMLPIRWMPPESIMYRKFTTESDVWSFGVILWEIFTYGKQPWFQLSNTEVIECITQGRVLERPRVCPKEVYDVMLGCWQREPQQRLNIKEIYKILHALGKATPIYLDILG
Sequence of Calcium/calmodulin-dependent protein kinase type 1G (Homo sapiens) (Q96NX5 whole entry): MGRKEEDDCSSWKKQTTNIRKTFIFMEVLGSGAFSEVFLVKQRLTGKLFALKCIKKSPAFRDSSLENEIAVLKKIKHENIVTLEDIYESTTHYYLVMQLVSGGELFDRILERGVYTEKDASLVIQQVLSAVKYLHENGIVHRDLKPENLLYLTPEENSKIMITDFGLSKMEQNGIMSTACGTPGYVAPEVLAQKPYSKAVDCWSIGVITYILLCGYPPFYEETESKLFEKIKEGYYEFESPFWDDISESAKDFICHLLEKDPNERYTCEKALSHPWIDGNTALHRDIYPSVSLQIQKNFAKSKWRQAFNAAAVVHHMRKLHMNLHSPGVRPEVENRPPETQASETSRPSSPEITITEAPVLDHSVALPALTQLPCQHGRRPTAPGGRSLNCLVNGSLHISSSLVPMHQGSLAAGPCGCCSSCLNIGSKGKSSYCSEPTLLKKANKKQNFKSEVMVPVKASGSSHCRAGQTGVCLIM
Sequence of Tyrosine-protein kinase Fes/Fps (Homo sapiens) (P07332 whole entry): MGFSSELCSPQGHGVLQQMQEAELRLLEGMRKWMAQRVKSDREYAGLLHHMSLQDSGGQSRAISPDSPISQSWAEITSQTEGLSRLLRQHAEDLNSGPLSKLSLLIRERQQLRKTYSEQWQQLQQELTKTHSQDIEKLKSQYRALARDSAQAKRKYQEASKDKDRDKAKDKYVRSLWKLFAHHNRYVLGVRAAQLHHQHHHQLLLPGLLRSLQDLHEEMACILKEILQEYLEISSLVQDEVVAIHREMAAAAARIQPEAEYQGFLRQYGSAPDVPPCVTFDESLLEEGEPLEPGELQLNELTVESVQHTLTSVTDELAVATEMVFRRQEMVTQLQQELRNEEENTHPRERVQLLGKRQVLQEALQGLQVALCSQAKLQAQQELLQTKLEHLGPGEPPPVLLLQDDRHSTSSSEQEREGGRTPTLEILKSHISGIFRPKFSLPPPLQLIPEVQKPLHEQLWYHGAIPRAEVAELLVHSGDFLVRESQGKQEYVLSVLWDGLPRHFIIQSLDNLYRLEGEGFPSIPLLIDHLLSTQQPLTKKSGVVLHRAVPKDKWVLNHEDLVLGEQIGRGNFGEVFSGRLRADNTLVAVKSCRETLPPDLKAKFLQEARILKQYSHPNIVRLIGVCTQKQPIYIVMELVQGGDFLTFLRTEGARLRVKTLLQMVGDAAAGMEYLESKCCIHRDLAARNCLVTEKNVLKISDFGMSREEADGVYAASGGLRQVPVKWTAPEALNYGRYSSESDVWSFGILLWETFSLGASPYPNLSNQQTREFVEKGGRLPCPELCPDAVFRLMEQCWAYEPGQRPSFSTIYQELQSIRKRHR
Sequence of Cyclin-dependent kinase 15 (Homo sapiens) (Q96Q40 whole entry): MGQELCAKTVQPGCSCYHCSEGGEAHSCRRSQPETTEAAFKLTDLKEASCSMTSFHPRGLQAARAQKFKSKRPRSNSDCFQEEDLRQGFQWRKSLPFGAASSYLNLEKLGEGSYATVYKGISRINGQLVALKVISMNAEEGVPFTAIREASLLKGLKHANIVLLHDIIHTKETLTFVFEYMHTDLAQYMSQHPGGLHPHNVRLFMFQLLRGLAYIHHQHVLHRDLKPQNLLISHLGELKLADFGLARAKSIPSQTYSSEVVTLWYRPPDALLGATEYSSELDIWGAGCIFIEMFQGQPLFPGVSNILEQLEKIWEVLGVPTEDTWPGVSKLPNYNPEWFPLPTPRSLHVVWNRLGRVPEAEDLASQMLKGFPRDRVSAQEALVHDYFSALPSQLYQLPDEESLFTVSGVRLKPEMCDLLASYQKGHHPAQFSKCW

| Structure (SMILES) | inhibition [1] | inhibition [2] | inhibition [3] | inhibition [4] | inhibition [5] | inhibition [6] | inhibition [7] | inhibition [8] | inhibition [9] | inhibition [10] | inhibition [11] | inhibition [12] | inhibition [13] | inhibition [14] | inhibition [15] | inhibition [16] | inhibition [17] | inhibition [18] | inhibition [19] |
| --- | --- | --- | --- | --- | --- | --- | --- | --- | --- | --- | --- | --- | --- | --- | --- | --- | --- | --- | --- |
| CN1CCN(c2ccc(-c3cnc4c(c3)N(Cc3cc(Cl)ccc3Cl)CCN4)cn2)CC1 | < 50% | < 50% | < 50% | < 50% | < 50% | < 50% | < 50% | < 50% | < 50% | < 50% | < 50% | < 50% | < 50% | < 50% | < 50% | < 50% | < 50% | < 50% | < 50% |
| FC(F)(F)c1ccc(Cl)cc1CN1CCNc2ncc(-c3ccnc(N4CCNCC4)c3)cc21 | < 50% | < 50% | < 50% | < 50% | < 50% | < 50% | < 50% | < 50% | < 50% | 66% | < 50% | < 50% | < 50% | < 50% | < 50% | < 50% | 86% | < 50% | < 50% |
| CN1CCN(c2ccc(-c3cnc4c(c3)N(Cc3c(F)ccc(F)c3Cl)CCN4)cn2)CC1 | < 50% | < 50% | 82% | < 50% | < 50% | < 50% | < 50% | < 50% | < 50% | < 50% | < 50% | < 50% | < 50% | < 50% | < 50% | < 50% | 82% | < 50% | < 50% |
| CN1CCN(c2ccc(-c3cnc4c(c3)N(Cc3cc(F)ccc3F)CCN4)cn2)CC1 | < 50% | < 50% | < 50% | < 50% | < 50% | < 50% | < 50% | < 50% | < 50% | < 50% | < 50% | < 50% | < 50% | < 50% | < 50% | < 50% | < 50% | < 50% | < 50% |

Results, then the compound that gave them:

| inhibition [1] | inhibition [2] | inhibition [3] | inhibition [4] | inhibition [5] | inhibition [6] | inhibition [7] | inhibition [8] | inhibition [9] | inhibition [10] | inhibition [11] | inhibition [12] | inhibition [13] | inhibition [14] | inhibition [15] | inhibition [16] | inhibition [17] | inhibition [18] | inhibition [19] | Structure (SMILES) |
| --- | --- | --- | --- | --- | --- | --- | --- | --- | --- | --- | --- | --- | --- | --- | --- | --- | --- | --- | --- |
| < 50% | < 50% | < 50% | < 50% | < 50% | < 50% | < 50% | < 50% | < 50% | < 50% | < 50% | < 50% | < 50% | < 50% | < 50% | < 50% | < 50% | < 50% | < 50% | CN1CCN(c2ccc(-c3cnc4c(c3)N(Cc3cc(Cl)ccc3C(F)(F)F)CCN4)cn2)CC1 |
| – | < 50% | < 50% | < 50% | < 50% | – | – | – | < 50% | < 50% | – | < 50% | – | – | < 50% | – | – | < 50% | < 50% | COC1CCN(C(=O)c2ccc(-c3cnc4c(c3)N(Cc3cc(Cl)ccc3C(F)(F)F)CCN4)cc2)CC1 |
| – | < 50% | < 50% | < 50% | < 50% | – | – | – | < 50% | < 50% | – | < 50% | – | – | < 50% | – | – | < 50% | < 50% | O=C(c1ccc(-c2cnc3c(c2)N(Cc2cc(Cl)ccc2C(F)(F)F)CCN3)cc1)N1CCCCC1 |
| < 50% | < 50% | < 50% | < 50% | < 50% | < 50% | < 50% | < 50% | < 50% | < 50% | < 50% | < 50% | < 50% | < 50% | < 50% | < 50% | < 50% | < 50% | < 50% | CC(=O)N1CCN(c2cc(-c3cnc4c(c3)N(Cc3cc(Cl)ccc3C(F)(F)F)CCN4)ccn2)CC1 |
| – | < 50% | – | < 50% | < 50% | – | – | – | < 50% | < 50% | – | < 50% | – | – | < 50% | – | – | 93% | < 50% | O=C(O)c1ccc(-c2cnc3c(c2)N(Cc2cc(Cl)ccc2C(F)(F)F)CCN3)cc1 |
| – | < 50% | < 50% | < 50% | < 50% | – | – | – | < 50% | < 50% | – | < 50% | – | – | < 50% | – | – | < 50% | < 50% | O=C(c1ccc(-c2cnc3c(c2)N(Cc2cc(Cl)ccc2C(F)(F)F)CCN3)cc1)N1CCC(N2CCCC2)CC1 |
